Cl transport mod – modulates chloride dependent transport by human KCC2. Q9H2X9. KCC2 cells, thallium flux FluoZin-2 fluorescence. B-score of Tl+ flux slope (higher = more flux/activation; lower = inhibition) at 10 µM. 190,000 compounds, 2.2% hits. AID 1456;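 active = thallium flux slope and its plate-corrected score both differing from the plate sample mean at a set confidence after two filtering rounds, in either direction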;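 also: slope of fluorescence scaled to starting intensity during 10 to 20 s after thallium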
NPY-Y1 antag – antagonists of human neuropeptide Y receptor Y1; P25929; HEK293-CNG Y1 cells, membrane potential fluorescence; NPY at EC95, then isoproterenol; inhibition, % at 3.6 µM; 200,000 compounds, 1% hits; AID 1040;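 active = inhibition above the campaign mean inhibition of all tested compounds plus 3 SD, cut at about 20% in these data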
Target sequence (P25929 whole entry, looked up): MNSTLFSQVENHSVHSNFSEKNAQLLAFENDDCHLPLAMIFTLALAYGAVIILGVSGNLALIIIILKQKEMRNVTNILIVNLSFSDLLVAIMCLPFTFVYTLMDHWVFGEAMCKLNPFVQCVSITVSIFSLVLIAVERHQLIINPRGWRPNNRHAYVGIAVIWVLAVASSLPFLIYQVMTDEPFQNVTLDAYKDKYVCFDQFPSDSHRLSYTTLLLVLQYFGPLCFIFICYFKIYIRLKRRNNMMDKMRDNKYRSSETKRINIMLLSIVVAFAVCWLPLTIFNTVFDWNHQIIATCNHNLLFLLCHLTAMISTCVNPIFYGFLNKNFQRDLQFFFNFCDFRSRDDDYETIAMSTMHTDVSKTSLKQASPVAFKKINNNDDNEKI
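Test system: HEK293 cells co-expressing NPY Y1 receptor and cyclic-nucleotide gated channel; Also added: NPY (25 nM), isoproterenol (1 µM), Ro 20-1724 (25 µM); Compound dosing: one concentration, 3.6 µM, in 0.4% DMSO; Timing: dye 3 h, compound 60 min room temperature, stimulation 45 min; Technique: Membrane-potential fluorescent dye readout.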
NPY1 pot ag – potentiates or activates human NPY-Y1 receptor; P25929; NPY-Y1 expressing cells, potentiator/agonist activation; activation, % at 3.6 µM; 220,000 compounds, 0.37% hits; AID 1304; in the data active = activation above about 33%, passing the limit was not always enough;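 also: cells stimulated with NPY at EC10 then isoproterenol at EC100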
NPY-Y2 antag – antagonists of human neuropeptide Y receptor Y2. AID 793. NPY-Y2 expressing cells, antagonist mode. 140,000 compounds, 0.99% hits. inhibition, % at 2.7 µM; in the data active = inhibition above about 17%
Target sequence (P49146 whole entry, looked up): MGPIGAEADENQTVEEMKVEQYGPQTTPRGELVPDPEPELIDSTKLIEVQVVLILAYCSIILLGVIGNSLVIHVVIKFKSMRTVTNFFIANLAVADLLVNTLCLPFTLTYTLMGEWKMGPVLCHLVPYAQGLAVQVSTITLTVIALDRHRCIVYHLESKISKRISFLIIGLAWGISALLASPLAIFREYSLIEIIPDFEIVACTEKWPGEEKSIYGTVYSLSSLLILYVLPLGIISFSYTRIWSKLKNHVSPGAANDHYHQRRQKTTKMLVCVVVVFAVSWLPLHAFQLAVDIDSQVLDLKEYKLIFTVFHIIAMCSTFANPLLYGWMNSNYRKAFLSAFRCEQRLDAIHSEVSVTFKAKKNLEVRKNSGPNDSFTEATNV
Furin inh – blocks human furin protease activity; P09958; purified furin, fluorogenic substrate cleavage; inhibition, % at 20 µM or 30 µM; 220,000 compounds, 0.061% hits; AID 463115; in the data active = inhibition above about 25%
NPY-Y2 PAM-ag – potentiators or agonists of human neuropeptide Y receptor Y2; cells expressing NPY-Y2, potentiator/agonist read-out; activation, % at 3.6 µM; 220,000 compounds, 0.45% hits; AID 1359; in the data active = activation above about 27%;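 also: cells stimulated with NPY near EC25 plus isoproterenol at EC100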
KCC2 sec1 – KCC2 (human) modulation, secondary assay | shares compounds with Cl transport mod | HEK293-KCC2, thallium flux, FluoZin2 fluorescence; stronger effect = higher value | normalised thallium flux (F/F0 slope) at 10 µM | 3,700 compounds, 15% hits | AID 1713;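 active = thallium flux slope above the same plate's solvent-only control mean plus 3 SD; inconclusive = the two replicate wells disagree; inactive = no significant difference from solvent-only control wells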
KCC2 bumet counter – thallium flux persisting under bumetanide in KCC2 cells, counter-screen secondary assay; shares compounds with Cl transport mod; HEK293-KCC2 + bumetanide/ouabain, thallium flux FluoZin2; stronger effect = higher value; normalized thallium flux at 10 µM; 3,700 compounds, 49% hits; AID 1714;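 active = thallium entry rate above the same plate's blocked-transporter control wells by more than 3 SD; inconclusive = the two repeat wells disagree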;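 also: raw slope of fluorescence over initial fluorescence between 10 and 20 s after thallium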
KCC2 secondary2 – confirmation of human KCC2 transport modulators; shares compounds with Cl transport mod; normalized thallium flux at 10 µM; HEK293-KCC2, thallium flux FluoZin2 fluorescence; actives lie on both sides; F/F0 rise rate, 10–20 s post-thallium; AID 1715; 3,700 compounds, 23% hits;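 active = thallium flux slope more than 3 SD above or below the plate's solvent-only control mean, mostly below; inconclusive = the two repeat wells disagreed; inactive = no significant shift from solvent-only controls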
HEK293 Tl flux – parental HEK flux effect, counter-screen; shares compounds with Cl transport mod; HEK293 parental cells, thallium flux FluoZin2, ouabain; baseline-ratio fluorescence slope, 10–20 s after thallium; thallium flux rate (normalised fluorescence) at 10 µM; 3,700 compounds, 46% hits; AID 1716;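 active = thallium flux rate significantly above the same plate's solvent-only control wells, beyond their mean plus 3 SD; inconclusive = the two replicate wells gave conflicting results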
KCC2 retest ouab – modulates human KCC2 on retest with ouabain; shares compounds with Cl transport mod; 3,700 compounds, 48% hits; AID 1717; HEK293-KCC2, thallium flux FluoZin2 fluorescence; bidirectional: low = inhibitor, high = activator; raw Tl+ flux slope (below DMSO = inhibition, above = activation) at 10 µM;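 active = thallium flux slope beyond 3 SD from same-plate DMSO control mean in most replicates, usually higher, sometimes lower; inconclusive = repeat tests gave conflicting results; inactive = no significant difference from controls in most replicates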;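 also: slope of initial-normalized fluorescence between seconds 10 and 20 after thallium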
HEK293 Tl flux2 – counter-screen for KCC2 modulators: effect in parental HEK293 cells; thallium flux FluoZin-2 fluorescence slope; thallium flux slope at 10 µM; 3,700 compounds, 33% hits; shares compounds with Cl transport mod; AID 1718;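 active = thallium flux slope above the same plate's solvent-control mean plus 3 SD in both duplicate wells; inconclusive = duplicate wells that disagreed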;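 also: run without ouabain in cells lacking the KCC2 cotransporter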
Numbers stand for hits; - = inactive; ? = inconclusive; . = no result shown. An excerpt weighted towards active compounds, which were near 3.7% of everything screened.

SMILES	Cl transport mod	NPY-Y1 antag	NPY1 pot ag	NPY-Y2 antag	Furin inh	NPY-Y2 PAM-ag	KCC2 sec1	KCC2 bumet counter	KCC2 secondary2	HEK293 Tl flux	KCC2 retest ouab	HEK293 Tl flux2
O=C(C1CCCN(S(=O)(=O)c2cccs2)C1)N1CCc2ccccc2C1 (stereo unspecified)	-3	-	-	-	-	-	-	-	-	-	0.016	-
CCOC(=O)CC1Sc2ccccc2NC1=O (stereo unspecified)	-	-	-	-	-	-	.	.	.	.	.	.
COc1cc(/C=N/N(C)c2ccccc2)ccc1O	-4.1	-	-	-	-	-	-	-	0.025	-	?	-
Cc1ccccc1Nc1nnc(SCc2cc(=O)n3ccsc3n2)s1	-4.92	-	-	-	-	-	-	-	-	-	?	-
COc1cccc(OC)c1CC1SC(=O)NC1=O (stereo unspecified)	-	-	-	.	-	-	.	.	.	.	.	.
O=C(O)c1cccc(NC(=S)NC(=O)c2ccc(-c3ccccc3)cc2)c1	-6.1	-	-	.	-	-	?	-	0.022	0.0057	0.013	?
Cc1cc(NC(=O)CS(=O)(=O)c2cn(Cc3ccccc3Cl)c3ccccc23)no1	-2.9	-	-	-	-	-	-	-	?	0.006	0.015	?
COC(=O)N/N=C/c1cc(C)n(-c2ccccc2)c1C	-	-	-	-	-	-	.	.	.	.	.	.
CC(C)n1c(-c2ccc(N(C)C)cc2)nc2ccccc21	-3.3	-	-	-	-	-	-	-	-	?	-	-
Cc1ccn2c(Nc3ccc4c(c3)OCO4)c(-c3ccc(O)cc3)nc2c1	-	.	-	.	-	-	.	.	.	.	.	.
COc1ccc(C(=O)C2CCCN(C(=O)c3noc4c3CCCC4)C2)c(C)c1 (stereo unspecified)	.	-	-	.	-	-	-	-	-	?	-	-
COCCN(CCOC)c1ncc(Cl)c(C(=O)c2c(C)cc3ccccn23)n1	-	-	-	-	-	-	.	.	.	.	.	.
CCCCCCNCc1c(F)cccc1Cl	-	-	-	-	-	-	.	.	.	.	.	.
COc1ccccc1-c1ccc(SCC(=O)NCc2ccc3c(c2)OCO3)nn1	-	-	-	.	-	-	.	.	.	.	.	.
O=C(CSc1ccccc1C(=O)O)NC1CCCCCC1	-	.	-	.	-	-	.	.	.	.	.	.
Cc1ccc(NC(=O)C(C)Sc2nc(=O)cc(N)n2-c2ccccc2)cc1 (stereo unspecified)	.	-	-	-	-	-	-	-	-	-	-	-
Cc1cccc2cc3c(nc12)SC(=NCC1CCCO1)N(Cc1ccco1)C3 (stereo unspecified)	-	-	-	-	-	-	.	.	.	.	.	.
COc1ccccc1-c1cc(C(=O)N2CCCc3ccccc32)no1	-3.9	-	-	.	-	-	-	-	-	?	0.016	-
CCN(Cc1cc2ccccc2[nH]c1=O)C(=O)c1cccc([N+](=O)[O-])c1	-	.	-	.	-	-	.	.	.	.	.	.
CCOc1ncccc1C(=O)N1CCN(Cc2ccc3c(c2)OCO3)CC1	4.8	-	-	-	-	-	-	-	-	-	-	-
Cc1ccc2nc3c(cc2c1)CN(Cc1ccco1)C(=NCC1CCCO1)S3 (stereo unspecified)	3.05	-	-	-	-	-	-	?	-	-	-	-
CCCCC(=O)NC(=O)NC(c1ccccc1)c1ccccc1	.	.	-	.	-	-	.	.	.	.	.	.
CS(=O)(=O)c1ccc(C(=O)Nc2ccc(N3CCOCC3)cc2)c(Cl)c1	-	-	-	.	-	-	.	.	.	.	.	.
CC(C)C(=O)NC(=S)N1CCc2ccccc21	5.17	-	-	-	-	-	-	0.0207	?	0.0182	0.0283	0.0165
CCN(CC)Cc1c(CC(C)C)oc(C)c1C(=O)O	.	-	-	-	-	-	.	.	.	.	.	.
SMILES	Cl transport mod	NPY-Y1 antag	NPY1 pot ag	NPY-Y2 antag	Furin inh	NPY-Y2 PAM-ag	KCC2 sec1	KCC2 bumet counter	KCC2 secondary2	HEK293 Tl flux	KCC2 retest ouab	HEK293 Tl flux2
Cn1c(-c2sc3cc(C(F)(F)F)cnc3c2-c2ccccn2)n[nH]c1=S	-	-	-	.	-	-	.	.	.	.	.	.
Cc1cc(NS(=O)(=O)c2ccc(NC(=O)c3oc4ccccc4c3C)cc2)no1	-2.9	-	-	-	-	-	-	-	-	-	?	-
CN=c1scc(-c2ccc(F)cc2)n1/N=C/c1ccc(O)c(O)c1	-4.2	-	-	.	-	-	-	-	0.023	-	0.015	?
Cc1ccc([N+](=O)[O-])cc1NC(=S)NC(=O)c1cccnc1	-	-	-	.	-	-	.	.	.	.	.	.
CCCc1cc(=O)[nH]c(SCC(=O)NCCC2=CCCCC2)n1	-	-	-	.	-	-	.	.	.	.	.	.
O=C1C(Cc2ccc3[nH]ccc3c2)NC(=S)N1c1ccccc1 (stereo unspecified)	-	.	-	.	-	-	.	.	.	.	.	.
Cc1cc(O)ccc1N=Cc1c(C(F)(F)F)[nH][nH]c1=O	-	-	-	.	-	-	.	.	.	.	.	.
COc1ccc(-c2c(C)[nH]n3c(=O)c(Cc4ccccc4)c(C)nc23)cc1OC	-	-	-	.	-	-	.	.	.	.	.	.
O=C(NNc1ncc(C(F)(F)F)cc1Cl)c1ccc(Cl)c(Cl)c1	.	.	-	.	-	-	.	.	.	.	.	.
FC(F)(F)c1ccc(Cl)c(NC(=S)N/N=C/c2ccccc2Cl)c1	5.4	.	-	.	-	-	-	0.034	-	0.01	?	-
COc1cccc(CN2CCNC(=O)C2CC(=O)NCCOc2cccnc2)c1 (stereo unspecified)	-	-	-	.	-	-	.	.	.	.	.	.
Oc1ccc(Cc2ccc(Cl)cc2)c(O)c1	-	.	-	.	-	-	.	.	.	.	.	.
COCC(=O)Nc1ccccc1Br	-	-	-	-	-	-	.	.	.	.	.	.

Screens (PubChem)
